Most compounds without a hit are left out; they make up all but 3.7% or so of the library.
KCNQ1 act – potentiators or activators of KCNQ1 channel, primary screen, cell-based, thallium flux, high-throughput; Potassium voltage-gated channel subfamily KQT member 1 (Homo sapiens), P51787; CHO-K1 KCNQ1, thallium flux FluxOR fluorescence; active compounds read high; B-score at 10 µM; actives 0.35% (n = 310,000); AID 2648, 2010;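 active = fluorescence ratio B-score, a plate-corrected score, at least three library SD, with initial intensity B-score within 5 SD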
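Doses: Single concentration per compound, DMSO matched to controls | Test system: KCNQ1-transfected CHO-K1 cells | Timing: 90 min dye loading and 20 min compound exposure, both at room temperature | Measured by: Kinetic FluxOR thallium fluorescence, 10-s 1-Hz baseline, 110-s post-stimulus read | Medium: Assay buffer with matched DMSO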
KCNQ1 inh – inhibitors of human KCNQ1 channel, primary screen, cell-based, thallium flux, high-throughput; CHO-K1 KCNQ1, FluxOR thallium flux fluorescence; active compounds read high; B-score at 10 µM; actives 1.3% (n = 310,000); AID 2642, 2010;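 active = compounds whose thallium flux B-score, printed positive for inhibition, exceeds three library SD while starting fluorescence stays within three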;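 note: channel opened by potassium depolarization with thallium stimulus after 20 min compound exposure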
KCNK9 inh – KCNK9 potassium channel inhibitors, primary screen, HEK293 cells, thallium flux; FluxOR thallium flux fluorescence; active compounds read low; B-score at 10 µM; actives 1.2% (n = 310,000);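 active = ratio B-score over 3 SD below the library mean, with starting fluorescence within 5 SD of its mean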;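 note: negative B-score means less thallium flux so channel inhibition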
KCNK3 inh – human KCNK3 channel inhibitors, primary screen, CHO cells, FluxOR thallium flux, B-score; FluxOR fluorescence; active compounds read low; B-score at 10 µM; actives 0.84% (n = 340,000); AID 602410, 2012;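 active = B-score under library mean minus 4 SD, starting fluorescence ratio at most library mean plus 5 SD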;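 note: more negative B-score means stronger inhibition of thallium flux through KCNK3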
Target sequence (O14649 whole entry, looked up): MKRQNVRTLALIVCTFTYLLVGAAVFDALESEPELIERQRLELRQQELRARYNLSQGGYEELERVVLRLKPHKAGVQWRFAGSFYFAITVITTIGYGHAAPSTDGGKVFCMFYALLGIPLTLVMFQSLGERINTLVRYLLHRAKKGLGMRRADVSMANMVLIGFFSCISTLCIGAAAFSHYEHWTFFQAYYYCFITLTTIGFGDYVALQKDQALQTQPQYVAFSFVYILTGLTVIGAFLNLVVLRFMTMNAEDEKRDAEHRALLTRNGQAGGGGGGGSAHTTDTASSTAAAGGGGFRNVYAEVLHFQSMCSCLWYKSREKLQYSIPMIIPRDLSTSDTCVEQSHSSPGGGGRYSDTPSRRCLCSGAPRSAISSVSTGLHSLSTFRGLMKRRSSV
Kir21 inh – inhibitors of mouse Kir2.1 inward-rectifier potassium channel. Inward rectifier potassium channel 2 (Mus musculus), P35561. HEK293-Kir2.1, FluxOR thallium flux fluorescence; active compounds read low. B-score at 10 µM. actives 0.85% (n = 310,000);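 active = fluorescence ratio B-score at or below minus 3 SD of library scores, with starting-brightness B-score within 2 SD, cut at about -4.2 in these data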;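 note: channel flux triggered by added potassium and thallium sulfate stimulus; B-score of peak minus minimum fluorescence over baseline after thallium stimulus; more negative B-score means stronger Kir2.1 block with less thallium influx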
hERG rescue – hERG rescue from dofetilide block, primary screen, cell-based, CHO-hERG, FluxOR thallium flux, dofetilide IC70; activation (rescue from dofetilide block), less the hit threshold, % at 10 µM; dofetilide IC70 present; AID 1511, 2009; Voltage-gated inwardly rectifying potassium channel KCNH2 (Homo sapiens), Q12809; actives 0.51% (n = 310,000);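 active = activation above the mean of controls blocked by dofetilide plus 5 SD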;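 note: thallium influx through hERG after potassium depolarization seen as dye fluorescence rise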
* hit, by the source's call.

Screening CCOC(=O)c1sc(NC(=S)NC(=O)c2ccco2)nc1C returned KCNQ1 act 9*, KCNQ1 inh inactive, KCNK9 inh inactive, KCNK3 inh inactive, Kir21 inh 1.3 and hERG rescue 8.9*.
For Brc1cccc(OCCN2CCCCC2)c1 the results were KCNQ1 act inactive, KCNQ1 inh inactive, KCNK9 inh inactive, KCNK3 inh inactive, Kir21 inh 0.18 and hERG rescue -5.
O=C(NC12CC3CC(CC(C3)C1)C2)c1cc2nc(-c3ccco3)cc(C(F)(F)F)n2n1 was read as KCNQ1 act inactive, KCNQ1 inh 6*, KCNK9 inh inactive, KCNK3 inh inactive, Kir21 inh 0.61 and hERG rescue -3.
`CC1=CC(=O)N(c2ccc(C)cc2)C1c1ccc(Cl)cc1` (centres undefined) gave KCNQ1 act inactive, KCNQ1 inh inactive, KCNK9 inh inactive, KCNK3 inh inactive, Kir21 inh -4.5* and hERG rescue -8.
Cc1cc(N2CCCN(C)CC2)nc2cc(Cl)ccc12 was read as KCNQ1 act inactive, KCNQ1 inh inactive, KCNK9 inh inactive, KCNK3 inh inactive, Kir21 inh -4.6* and hERG rescue -15.
`O=S(=O)(c1ccc(NC(=S)NCc2ccc(F)cc2)cc1)N1CCOCC1` gave KCNQ1 act inactive, KCNQ1 inh inactive, KCNK9 inh inactive, KCNK3 inh inactive, Kir21 inh -0.93 and hERG rescue -12.
CN(C)Cc1ccccc1C(O)(c1ccccc1)c1ccccc1 was read as KCNQ1 act inactive, KCNQ1 inh inactive, KCNK9 inh inactive, KCNK3 inh inactive, Kir21 inh -4.7* and hERG rescue -6.
For COc1ccc(/C=N/NS(=O)(=O)c2ccc(C)cc2)cc1OC(=O)c1ccc(C)cc1 the results were KCNQ1 act inactive, KCNQ1 inh 6*, KCNK9 inh inactive, KCNK3 inh inactive, Kir21 inh 0.03 and hERG rescue -6.
`O=C(c1cc(-c2ccccc2Cl)nc2ccccc12)N1CCN(c2ccccc2O)CC1` gave KCNQ1 act inactive, KCNQ1 inh 6*, KCNK9 inh inactive, KCNK3 inh inactive, Kir21 inh -0.35 and hERG rescue -26.
For CC(C)(CO)NC(=O)Nc1ccc(Cl)c(Cl)c1 the results were KCNQ1 act inactive, KCNQ1 inh inactive, KCNK9 inh inactive, KCNK3 inh inactive, Kir21 inh 0.19 and hERG rescue -8.
`CC(=O)Nc1ccc(Oc2cncc(Cl)c2)nc1` gave KCNQ1 act inactive, KCNQ1 inh inactive, KCNK9 inh inactive, KCNK3 inh inactive, Kir21 inh 0.1 and hERG rescue -6.
Screening COc1cc(/C=C(/C#N)C(=O)Nc2ccccc2)c(Br)cc1OCc1ccc(C(=O)O)cc1 returned KCNQ1 act inactive, KCNQ1 inh inactive, KCNK9 inh inactive, KCNK3 inh inactive, Kir21 inh -1.1 and hERG rescue -33.
For Cc1ccccc1C1c2[nH]c3ccccc3c2C[C@H]2C(=O)N(C3CCN(Cc4ccccc4)CC3)CC(=O)N12 (some centres undefined) the results were KCNQ1 act inactive, KCNQ1 inh inactive, KCNK9 inh inactive, KCNK3 inh inactive, Kir21 inh -1.6 and hERG rescue -9.
`CCOC(=O)c1c(C)oc2c(F)c(F)c(F)c(F)c2c1=O` gave KCNQ1 act inactive, KCNQ1 inh 7*, KCNK9 inh inactive, KCNK3 inh inactive, Kir21 inh 1.9 and hERG rescue -23.
Cc1nnnn1/C(=C\c1ccccc1)C(=O)OCC(=O)Nc1ccc(Cl)cc1F was read as KCNQ1 act 7*, KCNQ1 inh inactive, KCNK9 inh inactive, KCNK3 inh inactive, Kir21 inh -7.3* and hERG rescue -13.
O=C(O)C(c1ccccc1)N1C(=O)c2cccc3cccc(c23)C1=O (centres undefined) was read as KCNQ1 act inactive, KCNQ1 inh inactive, KCNK9 inh inactive, KCNK3 inh inactive, Kir21 inh 0.02 and hERG rescue -2.
For NC(=O)c1ccsc1NC(=O)COC(=O)c1cc(Cl)ccc1O the results were KCNQ1 act inactive, KCNQ1 inh inactive, KCNK9 inh inactive, KCNK3 inh inactive, Kir21 inh -0.02 and hERG rescue -18.
For CCCCNC(=O)CCSc1ccc(C)cc1 the results were KCNQ1 act inactive, KCNQ1 inh inactive, KCNK9 inh inactive, KCNK3 inh inactive, Kir21 inh -0.57 and hERG rescue -4.
CC(C)(C)C1=CC(=O)C(=O)C(C(C)(C)C)=C1 was read as KCNQ1 act inactive, KCNQ1 inh 6*, KCNK9 inh -7.4*, KCNK3 inh inactive, Kir21 inh -8.6* and hERG rescue -27.
Screening CCCCn1c(N)c(N(CC(C)C)C(=O)C2CC(=O)N(c3ccc(CC)cc3)C2)c(=O)[nH]c1=O (centres undefined) returned KCNQ1 act inactive, KCNQ1 inh inactive, KCNK9 inh inactive, KCNK3 inh inactive, Kir21 inh 1.3 and hERG rescue -10.
`C=CCNc1nc(-c2cc3ccccc3o2)cs1` gave KCNQ1 act inactive, KCNQ1 inh inactive, KCNK9 inh inactive, KCNK3 inh inactive, Kir21 inh -0.28 and hERG rescue -4.
`O=C(COC(=O)CNC(=O)c1ccccc1Cl)Nc1cc(C(F)(F)F)ccc1Cl` gave KCNK3 inh inactive.
`COc1ccc(NC(=O)COC(=O)c2cc(C)oc2C)cc1OC` gave KCNK3 inh inactive.
COc1ccccc1CCNCc1ccc(OC)c(OCc2ccccc2)c1 was read as KCNQ1 act inactive, KCNQ1 inh inactive, KCNK9 inh inactive, KCNK3 inh inactive, Kir21 inh -8.5* and hERG rescue -24.
`COc1ccc(NC(=S)NCCC(c2ccccc2)c2ccccc2)c(OC)c1` gave KCNQ1 act 29*, KCNQ1 inh inactive, KCNK9 inh inactive, KCNK3 inh inactive, Kir21 inh 1.4 and hERG rescue -11.
Screening FC(F)(F)c1nc2cc3nc4ccccc4[nH]c3cc2n1 returned KCNQ1 act inactive, KCNQ1 inh inactive, KCNK9 inh inactive, KCNK3 inh inactive, Kir21 inh 0.88 and hERG rescue -10.
